Most compounds without a hit are left out; they make up all but 4.7% or so of the library.
RGS4 block – inhibitors of human RGS4; HEK293 M3R/RGS4 inducible, Fluo-4 calcium flux; hits give high values; triggered by carbachol at its EC20; B-score at 10 µM; 310,000 compounds, 0.45% hits; AID 463165;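 active means B-score, a plate-corrected calcium signal, over three deviations above library mean, with baseline fluorescence within five deviations of library mean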;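 further: RGS4 expression induced by doxycycline in cells with stable M3 receptor; B-score is computed from the integrated fluorescence ratio over baseline after carbachol; higher B-score means a larger calcium signal and so more RGS4 inhibition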
MrgX1 agonist – human MrgX1 receptor agonism, primary screen | Q96LB2 | 310,000 compounds, 0.44% hits | MrgX1-HEK293 cells, Fluo-4 calcium fluorescence, agonist mode; hits give high values | B-score at 10 µM;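 active means calcium response B-score plate-corrected fluorescence ratio at least 3 library SD, with starting fluorescence B-score inside 5 SD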
Target sequence (Q96LB2 whole entry, looked up): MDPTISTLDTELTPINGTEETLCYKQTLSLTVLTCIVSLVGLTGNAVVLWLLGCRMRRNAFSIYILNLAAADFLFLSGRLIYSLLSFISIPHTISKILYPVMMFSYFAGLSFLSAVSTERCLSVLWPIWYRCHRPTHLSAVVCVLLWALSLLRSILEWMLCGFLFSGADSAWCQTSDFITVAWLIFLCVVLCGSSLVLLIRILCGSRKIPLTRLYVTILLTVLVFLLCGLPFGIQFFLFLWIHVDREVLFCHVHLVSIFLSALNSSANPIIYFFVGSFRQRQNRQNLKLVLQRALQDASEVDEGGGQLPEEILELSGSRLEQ
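Test system: HEK293 cells stably expressing human MrgX1 receptor; Input: fifteen thousand cells per well; Dosing: compound delivered in addition one of three; Schedule: overnight seeding, then 1 h dark dye loading; Technique: Fluo-4 NW calcium fluorescence; Measure: B-scored fluorescence response ratio; Controls: positive and negative controls per plate.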
RGS4 act – potentiators or activators of RGS4. AID 463111. 310,000 compounds, 0.92% hits. HEK293 M3R/inducible RGS4, carbachol calcium flux Fluo4; hits give low values. B-score at 10 µM;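 active means B-score of the integrated calcium signal more than 4 SD below the library mean, with starting fluorescence not abnormally high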;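 further: negative B-score means reduced calcium response which marks RGS4 activation or potentiation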
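Detection: kinetic calcium fluorescence imaging with Fluo4-AM dye, 2 µM / Material: HEK293 cells with stable M3R and inducible RGS4 / Schedule: recording 10 s baseline at 1 Hz, 100 s post-agonist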
Cl transport mod – modulates chloride dependent transport by human KCC2; Q9H2X9; KCC2 cells, thallium flux FluoZin-2 fluorescence; B-score of Tl+ flux slope (higher = more flux/activation; lower = inhibition) at 10 µM; 190,000 compounds, 2.2% hits; AID 1456;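 active means thallium flux slope and its plate-corrected score both differing from the plate sample mean at a set confidence after two filtering rounds, in either direction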;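 further: slope of fluorescence scaled to starting intensity during 10 to 20 s after thallium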
MrgX1 antagonist – antagonists of human MrgX1 receptor; B-score at 10 µM; Q96LB2; MRGX1-HEK293 calcium flux, Fluo-4, BAM8-22 antagonism; hits give low values; AID 588676; 310,000 compounds, 1.3% hits;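 active means calcium-response B-score plate-corrected more than 3 library SD below zero, starting fluorescence within 5 deviations, no agonist response on first addition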;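 further: peak minus trough fluorescence over baseline after final BAM8-22 challenge near maximal dose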
MrgX1 PAM – allosterically activates human MrgX1 receptor signaling; B-score at 10 µM; MrgX1-HEK293, Fluo-4 calcium flux, FDSS; hits give high values; AID 588675; 310,000 compounds, 0.63% hits;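 active means plate-corrected calcium response at least 3 library SD above typical, normal starting fluorescence, not activating the receptor alone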;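 further: compound read alongside a low EC10 to EC30 dose of BAM8-22 agonist; peak minus trough fluorescence over baseline measured at the second addition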
* hit, by the source's call; i = inactive; . = not tested or not shown; ! = a repeat was not active.

SMILES	RGS4 block	MrgX1 agonist	RGS4 act	Cl transport mod	MrgX1 antagonist	MrgX1 PAM
COc1ccc(C(=O)N=C2SC3CS(=O)(=O)CC3N2c2ccc(C(C)=O)cc2)cc1 (centres undefined)	i	i	i	.	i	i
CCOC(=O)c1ccc(NC(=O)COc2ccccc2CNC2CCCC2)cc1	i	i	i	0.48	i	i
O=C1CCC(C(=O)N2CCCCCC2)CN1Cc1cccc(C(F)(F)F)c1 (centres undefined)	i	i	i	.	i	i
COC1=C/C(=C/c2c(N)n3c(nc2=O)sc2cc(S(C)(=O)=O)ccc23)C=CC1=O	i	i	i	.	i	10*
C/C(=N\NC(=O)c1ccc(O)cc1)c1cccc(NC(=O)c2ccc(Cl)cc2)c1	i	i	i	.	i	i
CCN(CC)CCn1nc2c3c(cccc3c1=O)-c1ccccc1-2	i	i	i	-0.1	i	i
CCOC(=O)COc1ccc(/C=C2/C(=O)NN(c3ccc(F)cc3)C2=O)cc1OC	i	46*	i	.	i	i
Cc1ccc(C(=O)Nc2ccccc2Oc2ccccc2)o1	i	i	i	.	-4.5*	i
O=C(c1ccccc1[N+](=O)[O-])N1CC2C3C=CC(C3)C2C1 (centres undefined)	i	i	-7.1*	0.26	i	i
CCCC(O)(CCN1CCOCC1)c1ccc(Cl)cc1 (centres undefined)	i	i	i	-0.84	i	i
COc1ccc(/C=c2\s/c(=C/C(=O)c3ccc(C)cc3)[nH]c2=O)c(OC)c1	i	i	i	1.9	i	i
CCOC(=O)/C=C/C(=O)N1CCN(C(=O)/C=C/C(=O)OCC)CC1	i	i	i	1.1	i	i
CCCOC(=O)C1=C(C)NC2=C(C(=O)CCC2)C1c1ccc(N(C)C)cc1 (centres undefined)	i	i	-7.2*	0.68	i	i
O=C(CCCn1cnc([N+](=O)[O-])n1)Nc1ccc(Cl)cc1Cl	i	i	i	0.21	-9.1*	i
CC(=O)Cn1c(CN2CCN(C(=O)c3ccco3)CC2)nc2c1c(=O)n(C)c(=O)n2C	i	i	i	.	i	i
Cc1ccccc1N=Nc1c(C)[nH]n(C(N)=S)c1=O	i	i	i	11*	i	i
C/C(=N\NC(=O)C(=O)Nc1cc(C)ccc1C)c1ccncc1	i	i	i	0.069	i	i
CCCCn1c(-c2ccc([N+](=O)[O-])cc2)n[nH]c1=S	i	i	-10*	-0.004	i	i
CCCCOc1ccc(CN2CCSCC2)cc1	i	i	i	.	i	i
CCOc1ccccc1C(=O)Nc1cccc(-c2nnc(-c3ccccc3)o2)c1	i	i	-7.2*	0.0073	i	i
COc1cccc(Oc2cc(NN3CCCCC3)c([N+](=O)[O-])cc2[N+](=O)[O-])c1OC	i	i	-9.1*	.	i	i
COc1ccc(-n2c(=S)[nH]c3ccccc32)cc1	i	i	i	23*	i	i
CS(=O)(=O)c1ccc2c(c1)sc1nc(=O)c(/C=C3/C=CC(=O)C(O)=C3)c(N)n12	i	i	i	0.87	i	28*
O=[N+]([O-])c1cccc(NC(=S)NCc2ccncc2)c1	i	i	i	-0.48	i	i
CCNC(=S)Nc1ccc(Cl)c([N+](=O)[O-])c1	i	i	i	-0.95	-5.8*	i
CCOC(=O)/C(C#N)=C1\Nc2ccccc2N=C1N(CC(C)C)CC(C)C	i	i	i	-0.2	i	i
COCC1CCCC1OS(N)(=O)=O (centres undefined)	i	i	i	.	i	i
Cc1nn(C)cc1C(C(=O)NC1CCCCC1)N(C(=O)Cc1cccs1)c1ccc(F)cc1 (centres undefined)	i	i	i	1.4	i	i
O=C(Nc1ccc(-c2nc3ccccc3o2)cc1)c1ccc(N2CCOCC2)c([N+](=O)[O-])c1	i	i	i	.	-6.5*	i
